The results in this text go back to ChEMBL document CHEMBL4152277, “Structure-activity relationships of β-hairpin mimics as modulators of amyloid β-peptide aggregation” (Eur J Med Chem, 2018).

Assay [1] deals with Amyloid-beta precursor protein (Homo sapiens) (UniProt P05067). Nature of the assay: Inhibition of amyloid beta (1 to 42) (unknown origin) aggregation assessed as reduction in intensity of fluorescence plateau of aggregation at 10 uM using compound dissolved in DMSO measured after 42 hrs by Thioflavin T fluorescence assay relative to control. More on the design: scale not given: the % may be the effect or the level left. The gist of the method: (§1)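 Aβ1-42 dissolved in 1% aqueous ammonia at 1 mM, diluted to 0.2 mM in 10 mM Tris-HCl, 100 mM NaCl pH 7.4 just before use. Final 10 µM peptide added to 40 µM ThT with compound (final DMSO 0.5% v/v), room temperature. Triplicate wells, ex/em 440/480 nm for 42 h, read 2–4 times on different days. t1/2 extension and plateau F reduction are computed as % of peptide-alone values.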

Assay [2] has the same target. Nature of the assay: Inhibition of amyloid beta (1 to 42) (unknown origin) aggregation assessed as increase in time of half-life of aggregation at 10 uM using compound dissolved in DMSO measured after 42 hrs by Thioflavin T fluorescence assay relative to control. More on the design: scale not given: the % may be the effect or the level left. The gist of the method: as §1

Assay [3] has the same target. Kind of assay: Inhibition of amyloid beta (1 to 42) (unknown origin) aggregation assessed as increase in time of half-life of aggregation at 100 uM using compound dissolved in DMSO measured after 42 hrs by Thioflavin T fluorescence assay relative to control. More on the design: scale not given: the % may be the effect or the level left. A digest of the protocol:
as §1

Assay [4] has the same target. Nature of the assay: Inhibition of amyloid beta (1 to 42) (unknown origin) aggregation assessed as reduction in intensity of fluorescence plateau of aggregation at 100 uM using compound dissolved in DMSO measured after 42 hrs by Thioflavin T fluorescence assay relative to control. More on the design: scale not given: the % may be the effect or the level left. A digest of the protocol: as §1

The target is the same in assay [5]. Kind of assay: Inhibition of amyloid beta (1 to 42) (unknown origin) aggregation assessed as increase in time of half-life of aggregation at 1 uM using compound dissolved in DMSO measured after 42 hrs by Thioflavin T fluorescence assay relative to control. The gist of the method:
as §1

The target is the same in assay [6]. Kind of assay: Inhibition of amyloid beta (1 to 42) (unknown origin) aggregation assessed as reduction in intensity of fluorescence plateau of aggregation at 1 uM using compound dissolved in DMSO measured after 42 hrs by Thioflavin T fluorescence assay relative to control. More on the design: scale not given: the % may be the effect or the level left. A digest of the protocol:
as §1

Assay [7] shares this target. Kind of assay: Inhibition of amyloid beta (1 to 42) (unknown origin) aggregation assessed as reduction in intensity of fluorescence plateau of aggregation at 100 uM using compound dissolved in water measured after 42 hrs by Thioflavin T fluorescence assay relative to control. Further details: scale not given: the % may be the effect or the level left. The gist of the method:
(§2)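 ThT kinetics of 10 µM Aβ1-42 (from 1 mM ammonia stock, diluted in 10 mM Tris-HCl, 100 mM NaCl, pH 7.4) with 40 µM ThT at room temperature. Compound is dissolved in water (0.5% v/v) rather than DMSO and used at 10:1 compound/peptide. Fluorescence 440/480 nm over 42 h. t1/2 and plateau F are expressed as % change versus peptide alone.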

Assay [8] shares this target. Nature of the assay: Inhibition of amyloid beta (1 to 42) (unknown origin) aggregation assessed as increase in time of half-life of aggregation at 100 uM using compound dissolved in water measured after 42 hrs by Thioflavin T fluorescence assay relative to control. More on the design: scale not given: the % may be the effect or the level left. A digest of the protocol: as §2

For assay [9] the target is unchanged. Nature of the assay: Inhibition of amyloid beta (1 to 42) (unknown origin) aggregation at 100 uM after 42 hrs by uranyl acetate staining based transmission electron microscopic method. The gist of the method:
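Samples are prepared as for ThT: 10 µM Aβ1-42 in 10 mM Tris-HCl, 100 mM NaCl pH 7.4, ±100 µM compound, incubated 42 h. Aliquots adsorbed 2 min on 300-mesh carbon grids, washed, dried, negatively stained 45 s and imaged by TEM.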

The target is the same in assay [10]. Nature of the assay: Inhibition of amyloid beta (1 to 42) (unknown origin) aggregation at 1 to 100 uM treated immediately or 3 hrs after fibrillization kinetics by Thioflavin T fluorescence assay. The gist of the method:
(§3)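 Same ThT set-up (10 µM Aβ1-42, 40 µM ThT, Tris-HCl/NaCl pH 7.4, room temperature, 440/480 nm), except compound is added at the start of kinetics or 3, 19 or 44 h after it. Tested at 1:1 and 10:1 compound/peptide ratios.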

Assay [11] shares this target. Nature of the assay: Inhibition of amyloid beta (1 to 42) (unknown origin) oligomerization assessed as amyloid beta monomer level at 100 uM after 12 hrs by capillary electrophoresis method (reference value: 0%). More on the design: scale not given: the % may be the effect or the level left. A digest of the protocol: (§4)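 Aβ1-42 reconstituted at 100 µM final in 20 mM phosphate pH 7.4 with 2.5% v/v DMSO (compound stock or control), compound at 10:1 ratio. Profiles taken at 0, 2, 6 and 12 h. CE in fused silica capillary, 80 mM phosphate pH 7.4, −30 kV, 20°C, UV 190 nm. Monomer peak area is related to that of peptide alone at 0 h.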

For assay [12] the target is unchanged. Nature of the assay: Inhibition of amyloid beta (1 to 42) (unknown origin) oligomerization assessed as increase in amyloid beta monomer level at 100 uM up to 2 hrs by capillary electrophoresis method. A digest of the protocol: as §4
The target is the same in assay [13]. Nature of the assay: Inhibition of amyloid beta (1 to 42) (unknown origin) aggregation at 1 to 100 uM treated at 19 to 44 hrs after fibrillization kinetics by Thioflavin T fluorescence assay. The gist of the method: as §3
Assay [14] shares this target. Nature of the assay: Inhibition of amyloid beta (1 to 42) (unknown origin) oligomerization assessed as amyloid beta monomer level at 100 uM after 6 hrs by capillary electrophoresis method (reference value: 4%). More on the design: scale not given: the % may be the effect or the level left. The gist of the method:
as §4

SMILES strings stand for the structures. Active and inactive are the calls of the source. The rule behind the calls is not given here.

Amyloid-beta precursor protein (Homo sapiens), sequence (P05067 whole entry): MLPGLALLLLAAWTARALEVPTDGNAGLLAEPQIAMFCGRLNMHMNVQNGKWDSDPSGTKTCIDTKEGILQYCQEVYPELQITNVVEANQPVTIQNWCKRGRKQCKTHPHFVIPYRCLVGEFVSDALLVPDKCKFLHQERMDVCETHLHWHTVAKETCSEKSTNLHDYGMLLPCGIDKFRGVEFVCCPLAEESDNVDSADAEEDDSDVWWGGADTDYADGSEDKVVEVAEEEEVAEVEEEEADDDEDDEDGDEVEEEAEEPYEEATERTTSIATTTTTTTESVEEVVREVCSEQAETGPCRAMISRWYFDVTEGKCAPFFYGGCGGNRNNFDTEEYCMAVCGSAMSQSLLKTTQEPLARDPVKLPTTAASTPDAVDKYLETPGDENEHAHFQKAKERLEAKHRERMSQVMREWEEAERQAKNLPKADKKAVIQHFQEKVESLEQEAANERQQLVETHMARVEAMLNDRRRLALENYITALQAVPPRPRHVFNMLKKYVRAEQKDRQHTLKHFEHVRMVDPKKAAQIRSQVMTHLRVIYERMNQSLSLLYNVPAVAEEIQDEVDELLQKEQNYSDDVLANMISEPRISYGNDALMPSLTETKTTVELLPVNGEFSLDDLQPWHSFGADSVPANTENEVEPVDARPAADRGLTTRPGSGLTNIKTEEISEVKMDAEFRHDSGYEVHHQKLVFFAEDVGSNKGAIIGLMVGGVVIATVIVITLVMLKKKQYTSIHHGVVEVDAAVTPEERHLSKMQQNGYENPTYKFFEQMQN

Consider `COc1ccc(NC(C)=O)cc1C(=O)NNC(=O)[C@H](CCCCN)NC(=O)[C@@H]1CCCN1[C@@H]1CN(C(=O)[C@@H](NC(=O)[C@H](C)NC(=O)OC(C)(C)C)C(C)C)CC[C@H]1NS(=O)(=O)c1ccc(C)cc1`, for which the outcome in [1] and in assay [4] was inactive. The Activity in assay [2] is 23%; in assay [3], 59%.

For the compound `COc1ccc(NC(C)=O)cc1C(=O)NNC(=O)[C@H](CCCCN)NC(=O)[C@@H]1CCCN1[C@@H]1CN(C(=O)[C@@H](NC(=O)[C@H](C)NC(=O)[C@@H](N)C(C)C)C(C)C)CC[C@H]1NS(=O)(=O)c1ccc(C)cc1`, the outcome in assay [1], in assay [5], in assay [2] and in assay [6] was inactive. The Activity in assay [3] is 30%; in assay [7] it was 35%; in assay [8], 58%; in assay [4], 32%.

On to `COc1ccc(NC(C)=O)cc1C(=O)NNC(=O)[C@H](CCCCN)NC(=O)[C@@H]1CCCN1[C@@H]1CN(C(=O)[C@@H](NC(=O)[C@H](C)N)C(C)C)CC[C@H]1NC(=O)OC(C)(C)C`, for which, in assay [1], the outcome was inactive. Further, the values for the Activity in assay [2], in assay [3] and in [4] were 13%, 29% and 43%, respectively.

Take `COc1ccc(NC(C)=O)cc1C(=O)NNC(=O)[C@H](CCCCNC(=O)OCc1ccccc1)NC(=O)[C@@H]1CCCN1[C@@H]1CN(C(=O)[C@@H](NC(=O)[C@H](C)NC(=O)OC(C)(C)C)C(C)C)CC[C@H]1NS(=O)(=O)c1ccc(C)cc1`: the outcome in assay [1], in assay [2], in [3] and in [4] was inactive.

For `COC(=O)[C@@H]1CCCN1[C@@H]1CNCC[C@H]1NS(=O)(=O)c1ccc(C)cc1`, the outcome in [1], in [2] and in [3] was inactive. Moreover, in [4], the Activity amounted to 23%.

For the compound `COc1ccc(NC(C)=O)cc1C(=O)NNC(=O)[C@H](CCCCN)NC(=O)[C@@H]1CCCN1[C@@H]1CN(C(=O)[C@@H](NC(=O)[C@H](C)N)C(C)C)CC[C@H]1NS(=O)(=O)c1ccc(N)cc1`, the result in [1] was inactive. For the same compound, the Activity in assay [2] turned out to be 27%; in [3], 56%; in assay [4], 54%. The inhibition result in assay [9] is “Active”.

Turning to `CSCC[C@H](NC(=O)[C@H](CC(C)C)NC(=O)CN)C(=O)N[C@H](C(=O)NCC(=O)N1CC[C@@H](NS(=O)(=O)c2ccc(C)cc2)[C@H](N2CCC[C@H]2C(=O)N[C@@H](CCCCN)C(=O)N[C@@H](CC(C)C)C(=O)N[C@H](C(=O)N[C@@H](Cc2ccccc2)C(=O)N[C@@H](Cc2ccccc2)C(N)=O)C(C)C)C1)C(C)C`, the Activity worked out at 90% in assay [1] and 97% in [4]. The result in assay [2] and in assay [3] was inactive.

In the case of `COc1ccc(NC(C)=O)cc1C(=O)NNC(=O)[C@H](CCCCN)NC(=O)[C@@H]1CCCN1[C@@H]1CN(C(=O)[C@@H](NC(=O)[C@H](C)N)C(C)C)CC[C@H]1N`, the outcome in assay [1], in [2] and in assay [3] was inactive. For the same compound, the Activity in [4] worked out at 18%.

Regarding `COc1ccc(NC(C)=O)cc1C(=O)NNC(=O)[C@H](CCCCN)NC(=O)[C@@H]1CCCN1[C@@H]1CN(C(=O)[C@@H](NC(=O)[C@H](C)N)C(C)C)CC[C@H]1NS(=O)(=O)c1ccc(C)cc1`, the Activity in assay [1] was determined as 38%; in [11] it was 31%; in [2], 36%; in assay [6] it was 38%; in assay [3], 76%; in [7] it was 81%. For the same compound, the Activity in assay [8] was 96%; in assay [14], 49%; in assay [4], 66%. For the same compound, the outcome in [5] was inactive. The inhibition entry in assay [10] and in assay [9] was “Active” each time. Besides, the inhibition entry in assay [12] and in assay [13] was “inactive” each time.
